Measured values from ChEMBL document CHEMBL1142488, “Synthesis of N-substituted 5-[2-(N-alkylamino)ethyl]dibenzo[c,h][1,6]naphthyridines as novel topoisomerase I-targeting antitumor agents” (Bioorg Med Chem, 2008).

Tests used:
MDA-MB-435 (human) [1] = assay: Antitumor activity against human MDA-MB-435 cells xenografted in NCR/NU NU mouse assessed as tumor volume measured on day 35 initially dosed at 2 mg/kg, ip qd x 5/week for 2 weeks and was gradually increased to 6 mg/kg x 5/week schedule
MDA-MB-435 (human) [2] = assay: Antitumor activity against human MDA-MB-435 cells xenografted in NCR/NU NU mouse assessed as tumor volume measured on day 42 initially dosed at 2 mg/kg, ip qd x 5/week for 2 weeks and was gradually increased to 6 mg/kg x 5/week schedule
MDA-MB-435 (human) [3] = assay: Antitumor activity against human MDA-MB-435 cells xenografted in NCR/NU NU mouse assessed as tumor volume measured on day 28 initially dosed at 2 mg/kg, ip qd x 5/week for 2 weeks and was gradually increased to 6 mg/kg x 5/week schedule
MDA-MB-435 (human) [4] = assay: Antitumor activity against human MDA-MB-435 cells xenografted in NCR/NU NU mouse assessed as tumor volume measured on day 14 initially dosed at 2 mg/kg, ip qd x 5/week for 2 weeks and was gradually increased to 6 mg/kg x 5/week schedule
MDA-MB-435 (human) [5] = assay: Antitumor activity against human MDA-MB-435 cells xenografted in NCR/NU NU mouse assessed as tumor volume measured on day 21 initially dosed at 2 mg/kg, ip qd x 5/week for 2 weeks and was gradually increased to 6 mg/kg x 5/week schedule
[6] = Cytotoxicity against human KB3-1 cells after MTT assay; type: functional, cell-based; conditions: KB 3-1
Outline: (§1)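 IC50 after continuous 4-day exposure to varying drug concentrations, with MTT read at the end of day 4. A drug-free control was included. At least two runs, each in six replicate wells.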

[7] = target: T1, DNA topoisomerase 1 (Homo sapiens) (UniProt P11387); assay: Inhibition of human topoisomerase 1 mediated DNA cleavage assessed as effective drug concentration causing 10% YepG plasmid cleavage relative to camptothecin
T1 sequence (whole entry): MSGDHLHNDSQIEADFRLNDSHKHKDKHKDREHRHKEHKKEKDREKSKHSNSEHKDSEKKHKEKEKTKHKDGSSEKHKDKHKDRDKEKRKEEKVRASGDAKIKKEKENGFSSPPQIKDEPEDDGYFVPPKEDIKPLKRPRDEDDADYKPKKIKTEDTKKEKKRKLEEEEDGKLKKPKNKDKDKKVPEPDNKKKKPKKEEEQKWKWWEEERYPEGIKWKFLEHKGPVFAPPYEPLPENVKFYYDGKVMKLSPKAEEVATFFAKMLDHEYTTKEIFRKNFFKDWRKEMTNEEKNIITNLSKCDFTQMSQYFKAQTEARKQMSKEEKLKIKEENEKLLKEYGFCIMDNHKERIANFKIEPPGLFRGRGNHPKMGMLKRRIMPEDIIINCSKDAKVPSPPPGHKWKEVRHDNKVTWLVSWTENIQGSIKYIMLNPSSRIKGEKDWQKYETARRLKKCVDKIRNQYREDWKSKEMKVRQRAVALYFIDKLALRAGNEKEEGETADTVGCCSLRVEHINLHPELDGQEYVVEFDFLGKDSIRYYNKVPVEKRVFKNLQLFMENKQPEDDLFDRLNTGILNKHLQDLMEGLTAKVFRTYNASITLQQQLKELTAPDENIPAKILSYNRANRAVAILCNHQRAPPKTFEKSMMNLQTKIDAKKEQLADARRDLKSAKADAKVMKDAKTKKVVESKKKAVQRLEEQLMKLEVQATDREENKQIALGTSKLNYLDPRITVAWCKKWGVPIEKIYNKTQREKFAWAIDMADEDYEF
Outline: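 Stopped with SDS and proteinase K, 1 h at 37 °C. Alkali-denatured with NaOH/EDTA/sucrose/bromophenol blue, then run on neutral agarose gel.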

[8] = Cytotoxicity against multidrug resistant human KBV-1 cells overexpressing MDR1 after MTT assay; type: functional, cell-based; conditions: KB-V1
Outline: as §1

P388 = assay: Cytotoxicity against mouse P388 cells after MTT assay; type: functional, cell-based
Outline: (§2)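 Suspension cultures at 37 °C, 5% CO2, in RPMI with 10% heat-inactivated FBS, 2 mM L-glutamine, penicillin and streptomycin. Continuous 4-day exposure to a range of drug concentrations, then MTT read-out to give IC50. Drug-free control included. At least two runs, six replicate wells each.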

[9] = Cytotoxicity against camptothecin-resistant human CPT-K5 cells after MTT assay; type: functional, cell-based
Outline: as §2

[10] = Cytotoxicity against multidrug resistant human KBH5.0 cells overexpressing BCRP after MTT assay; type: functional, cell-based; conditions: KBH5.0 cell
Outline: as §1

MDA-MB-435 (human) [11] = assay: Antitumor activity against human MDA-MB-435 cells xenografted in NCR/NU NU mouse assessed as tumor volume measured on day 49 initially dosed at 2 mg/kg, ip qd x 5/week for 2 weeks and was gradually increased to 6 mg/kg x 5/week schedule
[12] = Cytotoxicity against human RPMI8402 cells after MTT assay; type: functional, cell-based; conditions: RPMI 8402
Outline: as §2

[13] = Cytotoxicity against camptothecin-resistant and TOP1 deficient mouse P388/CPT45 cells after MTT assay; type: functional, cell-based; conditions: P388CPT45
Outline: as §2

MDA-MB-435 (human) [14] = assay: Antitumor activity against human MDA-MB-435 cells xenografted in NCR/NU NU mouse assessed as tumor volume measured on day 7 initially dosed at 2 mg/kg, ip qd x 5/week for 2 weeks and was gradually increased to 6 mg/kg x 5/week schedule
MDA-MB-435 (human) [15] = assay: Antitumor activity against human MDA-MB-435 cells xenografted in NCR/NU NU mouse assessed as tumor volume measured on day 7 initially dosed at 5 mg/kg, ip qd x 5/week for 2 weeks and was gradually increased to 6 mg/kg x 5/week for 2 weeks and adjusted to 6 mg/kg qd x 3/week for 1 week schedule
MDA-MB-435 (human) [16] = assay: Antitumor activity against human MDA-MB-435 cells xenografted in NCR/NU NU mouse assessed as tumor volume measured on day 49 initially dosed at 5 mg/kg, ip qd x 5/week for 2 weeks and was gradually increased to 6 mg/kg x 5/week for 2 weeks and adjusted to 6 mg/kg qd x 3/week for 1 week schedule
MDA-MB-435 (human) [17] = assay: Antitumor activity against human MDA-MB-435 cells xenografted in NCR/NU NU mouse assessed as tumor volume measured on day 28 initially dosed at 5 mg/kg, ip qd x 5/week for 2 weeks and was gradually increased to 6 mg/kg x 5/week for 2 weeks and adjusted to 6 mg/kg qd x 3/week for 1 week schedule
MDA-MB-435 (human) [18] = assay: Antitumor activity against human MDA-MB-435 cells xenografted in NCR/NU NU mouse assessed as tumor volume measured on day 21 initially dosed at 5 mg/kg, ip qd x 5/week for 2 weeks and was gradually increased to 6 mg/kg x 5/week for 2 weeks and adjusted to 6 mg/kg qd x 3/week for 1 week schedule
MDA-MB-435 (human) [19] = assay: Antitumor activity against human MDA-MB-435 cells xenografted in NCR/NU NU mouse assessed as tumor volume measured on day 35 initially dosed at 5 mg/kg, ip qd x 5/week for 2 weeks and was gradually increased to 6 mg/kg x 5/week for 2 weeks and adjusted to 6 mg/kg qd x 3/week for 1 week schedule
MDA-MB-435 (human) [20] = assay: Antitumor activity against human MDA-MB-435 cells xenografted in NCR/NU NU mouse assessed as tumor volume measured on day 14 initially dosed at 5 mg/kg, ip qd x 5/week for 2 weeks and was gradually increased to 6 mg/kg x 5/week for 2 weeks and adjusted to 6 mg/kg qd x 3/week for 1 week schedule
MDA-MB-435 (human) [21] = assay: Antitumor activity against human MDA-MB-435 cells xenografted in NCR/NU NU mouse assessed as tumor volume measured on day 42 initially dosed at 5 mg/kg, ip qd x 5/week for 2 weeks and was gradually increased to 6 mg/kg x 5/week for 2 weeks and adjusted to 6 mg/kg qd x 3/week for 1 week schedule
[22] = in the assay text read “relative to topotecan” for “relative to camptothecin”

Structure (SMILES)	Activity (MDA-MB-435 (human) [1])	Activity (MDA-MB-435 (human) [2])	Activity (MDA-MB-435 (human) [3])	Activity (MDA-MB-435 (human) [4])	Activity (MDA-MB-435 (human) [5])	IC50 [6]	Activity [7, 22]	IC50 [8]	IC50 (P388)	IC50 [9]	IC50 [10]	Activity (MDA-MB-435 (human) [11])	IC50 [12]	IC50 [13]	Activity (MDA-MB-435 (human) [14])	also measured
C#CCN(CC)CCn1c(=O)c2cc(OC)c(OC)cc2c2cnc3cc4c(cc3c21)OCO4	331 mm3	349 mm3	204 mm3	106 mm3	170 mm3	70 nM	> 10	100 nM	35 nM	> 10000 nM	110 nM	488 mm3	17 nM	2300 nM	115 mm3	
COc1cc2c(=O)n(CCN(C)CC(F)(F)F)c3c4cc5c(cc4ncc3c2cc1OC)OCO5						410 nM	> 10	1000 nM	250 nM	> 10000 nM	630 nM		250 nM	> 10000 nM		
CC[C@@]1(O)C(=O)OCc2c1cc1n(c2=O)Cc2cc3c(CN(C)C)c(O)ccc3nc2-1 [TOPOTECAN]						40 nM	1			> 10000 nM	440 nM		21 nM	> 10000 nM		
CCN(CC#N)CCn1c(=O)c2cc(OC)c(OC)cc2c2cnc3cc4c(cc3c21)OCO4	293 mm3	361 mm3	202 mm3	156 mm3	178 mm3	4 nM	< 0.2	34 nM	1 nM	670 nM	7 nM	435 mm3	1 nM	130 nM	100 mm3	
CCN(CCn1c(=O)c2cc(OC)c(OC)cc2c2cnc3cc4c(cc3c21)OCO4)CC(F)(F)F	435 mm3	543 mm3	310 mm3	176 mm3	268 mm3	650 nM	> 10	2900 nM	610 nM	> 10000 nM	750 nM	718 mm3	700 nM	> 10000 nM	127 mm3	
COc1cc2c(=O)n(CCN(CC(F)(F)F)C(C)C)c3c4cc5c(cc4ncc3c2cc1OC)OCO5						1000 nM	> 10	4400 nM	1100 nM	> 10000 nM	1100 nM		1900 nM	> 10000 nM		
COc1cc2c(=O)n(CCN(C)CC#N)c3c4cc5c(cc4ncc3c2cc1OC)OCO5	528 mm3	669 mm3	392 mm3	222 mm3	370 mm3	5 nM	< 0.2	43 nM	3 nM	980 nM	27 nM	919 mm3	4 nM	220 nM	149 mm3	
COc1cc2c(=O)n(CCN(CC#N)C(C)C)c3c4cc5c(cc4ncc3c2cc1OC)OCO5						6 nM	< 0.2	43 nM	2 nM	1300 nM	9 nM		2 nM	60 nM		Activity (MDA-MB-435 (human) [15]): 142 mm3; Activity (MDA-MB-435 (human) [16]): 314 mm3; Activity (MDA-MB-435 (human) [17]): 220 mm3; Activity (MDA-MB-435 (human) [18]): 213 mm3; Activity (MDA-MB-435 (human) [19]): 250 mm3; Activity (MDA-MB-435 (human) [20]): 175 mm3; Activity (MDA-MB-435 (human) [21]): 286 mm3
CC[C@@]1(O)C(=O)OCc2c1cc1n(c2=O)Cc2cc3ccccc3nc2-1 [CAMPTOTHECIN]										> 10000 nM			6 nM	> 10000 nM		
CCOc1cc2c(=O)n(CCN(C)C)c3c4cc5c(cc4ncc3c2cc1OCC)OCO5						70 nM		190 nM	15 nM	140 nM	100 nM		150 nM	13 nM		Activity [7]: > 10
C#CCN(CCn1c(=O)c2cc(OC)c(OC)cc2c2cnc3cc4c(cc3c21)OCO4)C(C)C	234 mm3	310 mm3	170 mm3	112 mm3	165 mm3	100 nM	> 10	430 nM	80 nM	> 10000 nM	70 nM	357 mm3	65 nM	3700 nM	99 mm3	
